Assay results from ChEMBL document CHEMBL1649119, “Daptomycin pharmacokinetics in adult oncology patients with neutropenic fever” (Antimicrob Agents Chemother, 2009).

Tests used:
[1] = system: Homo sapiens; assay: Cmax in healthy human subjects at 6 mg/kg, iv administered as 30 mins infusion every 24 hrs measured on day 4; assay type: ADME, organism-based; set-up: dose 6 mg/kg, route intravenous; conditions: in vivo
[2] = Apparent volume of distribution during terminal phase in healthy human subjects at 10 mg/kg, iv administered as 30 mins infusion every 24 hrs measured on day 1; assay type: ADME, organism-based; set-up: dose 10 mg/kg, route intravenous; conditions: in vivo
[3] = Half life in morbidly obese adult human at 4 mg/kg, iv administered as single dose 30 mins infusion; assay type: ADME, organism-based; set-up: dose 4 mg/kg, route intravenous; conditions: in vivo
[4] = AUC (0 to infinity) in healthy human subjects at 6 mg/kg, iv administered as 30 mins infusion every 24 hrs measured on day 4; assay type: ADME, organism-based; set-up: time infinity, dose 6 mg/kg, route intravenous; conditions: plasma
[5] = Cmax in nonobese human at 4 mg/kg, iv administered as single dose 30 mins infusion; assay type: ADME, organism-based; set-up: dose 4 mg/kg, route intravenous; conditions: in vivo
[6] = Plasma protein binding in human after 8 hrs; assay type: ADME, cell-free; conditions: read-out: PPB (converted)
Outline: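 Neutropenic-fever oncology patients received 6 mg/kg IV daptomycin; serum was drawn 0.5, 2 and 8 h after the end of infusion. Free drug was obtained by ultrafiltration (30,000-MW cutoff) and quantified by HPLC against a saline-matrix curve of 0.25–100 μg/ml, with total plasma drug also measured. Percent bound was (total − free)/total × 100; results are given as mean ± SD.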

[7] = Drug excretion in adult human subjects urine assessed as unchanged drug at 6 mg/kg, iv administered as single dose 30 mins infusion; assay type: ADME, organism-based; set-up: dose 6 mg/kg, route intravenous; conditions: read-out: Drug uptake
[8] = Half life in adult human subjects at 6 mg/kg, iv administered as single dose 30 mins infusion; assay type: ADME, organism-based; set-up: dose 6 mg/kg, route intravenous; conditions: in vivo
[9] = Mean residence time in young healthy human at 4 mg/kg, iv administered as single dose 30 mins infusion; assay type: ADME, organism-based; set-up: dose 4 mg/kg, route intravenous; conditions: in vivo
[10] = Unbound fraction in healthy human plasma at 4 mg/kg, iv administered as 30 mins infusion every 24 hrs measured on day 7; assay type: ADME, organism-based; set-up: dose 4 mg/kg, route intravenous
[11] = Clearance in healthy human subjects at 6 mg/kg, iv administered as 30 mins infusion every 24 hrs measured on days 1-3; assay type: ADME, organism-based; set-up: dose 6 mg/kg, route intravenous; conditions: in vivo
[12] = system: Homo sapiens; assay: Apparent volume of distribution during terminal phase in healthy human subjects at 6 mg/kg, iv administered as 30 mins infusion every 24 hrs measured on day 1; assay type: ADME, organism-based; set-up: dose 6 mg/kg, route intravenous; conditions: in vivo
[13] = Clearance in healthy human subjects at 10 mg/kg, iv administered as 30 mins infusion every 24 hrs measured on day 4; assay type: ADME, organism-based; set-up: dose 10 mg/kg, route intravenous; conditions: in vivo
[14] = Drug excretion in adult human with hepatic impairment urine assessed as unchanged drug at 6 mg/kg, iv administered as single dose 30 mins infusion; assay type: ADME, organism-based; set-up: dose 6 mg/kg, route intravenous; conditions: read-out: Drug uptake
[15] = Apparent volume of distribution during terminal phase in healthy human subjects at 12 mg/kg, iv administered as 30 mins infusion every 24 hrs measured on day 1; assay type: ADME, organism-based; set-up: dose 12 mg/kg, route intravenous; conditions: in vivo
[16] = Apparent volume of distribution during terminal phase in healthy human subjects at 12 mg/kg, iv administered as 30 mins infusion every 24 hrs measured on day 4; assay type: ADME, organism-based; set-up: dose 12 mg/kg, route intravenous; conditions: in vivo
[17] = Clearance in morbidly obese adult human at 4 mg/kg, iv administered as single dose 30 mins infusion; assay type: ADME, organism-based; set-up: dose 4 mg/kg, route intravenous; conditions: in vivo
[18] = system: Homo sapiens; assay: Volume of distribution at steady state in healthy human at 4 mg/kg, iv administered as single dose 30 mins infusion; assay type: ADME, organism-based; set-up: dose 4 mg/kg, route intravenous; conditions: in vivo, 0.5 h
[19] = Half life in healthy human subjects at 8 mg/kg, iv administered as 30 mins infusion every 24 hrs measured on day 4; assay type: ADME, organism-based; set-up: dose 8 mg/kg, route intravenous; conditions: in vivo
[20] = Plasma concentration in young healthy human at 4 mg/kg, iv administered as single dose 30 mins infusion measured after 24 hrs; assay type: ADME, organism-based; set-up: dose 4 mg/kg, route intravenous
[21] = Clearance in healthy human at 8 mg/kg, iv administered as 30 mins infusion every 24 hrs measured on day 14; assay type: ADME, organism-based; set-up: dose 8 mg/kg, route intravenous; conditions: in vivo
[22] = system: Homo sapiens; assay: Unbound clearance in healthy human at 6 mg/kg, iv administered as 30 mins infusion every 24 hrs measured on day 1; assay type: ADME, organism-based; set-up: dose 6 mg/kg, route intravenous; conditions: in vivo
[23] = Unbound fraction in healthy human plasma at 8 mg/kg, iv administered as 30 mins infusion every 24 hrs measured on day 7; assay type: ADME, organism-based; set-up: dose 8 mg/kg, route intravenous
[24] = system: Staphylococcus; assay: Antimicrobial activity against Staphylococcus; assay type: functional

`CCCCCCCCCC(=O)N[C@@H](Cc1c[nH]c2ccccc12)C(=O)N[C@H](CC(N)=O)C(=O)N[C@@H](CC(=O)O)C(=O)N[C@@H]1C(=O)NCC(=O)N[C@@H](CCCN)C(=O)N[C@@H](CC(=O)O)C(=O)N[C@H](C)C(=O)N[C@@H](CC(=O)O)C(=O)NCC(=O)N[C@H](CO)C(=O)N[C@@H]([C@H](C)CC(=O)O)C(=O)N[C@@H](CC(=O)c2ccccc2N)C(=O)O[C@@H]1C` showed a Cmax [1] of 93.9 µg/mL, a Vd [2] of 0.117 L/kg and a half-life [3] of 8.12 h. For the same compound, the AUC(0-inf) [4] was 632 µg·h/mL, the Cmax [5] was 53.2 µg/mL and the fraction unbound at 8 h [6] was 0.068. It also gave a dose excreted at 0.5 h [7] of 39.8%, a half-life [8] of 9.44 h and an MRT [9] of 9.05 h. It also gave a fraction unbound at 7 day [10] of 0.08, a clearance [11] of 0.158 mL/min/kg and a Vd [12] of 0.1059 L/kg. For the same compound, the clearance [13] was 0.147 mL/min/kg, the dose excreted at 0.5 h [14] was 49.3% and the Vd [15] was 0.111 L/kg. The Vd [16] was 0.0976 L/kg, the clearance [17] was 0.13 mL/min/kg and the Vdss [18] was 6057 mL. The half-life [19] was 8.3 h, the concentration at 24 h [20] was less than 3.3 µg/mL and the clearance [21] was 0.123 mL/min/kg. It also gave a CL [22] of 0.992 mL/min/kg, a fraction unbound at 7 day [23] of 0.09 and an MIC90 [24] of less than 1 µg/mL.
